# Measured values of several laboratories.
# CYP2D6: Cytochrome P450 2D6 (CYP2D6, Homo sapiens, UniProt P10635)
SMILES,tested on,test,test system,setting,measurement,result
Cc1ccc(C(CS(=O)(=O)c2ccccc2)=NNc2nc(-c3ccc(OCCCCOc4ccc(-c5csc(NN=C(CS(=O)(=O)c6ccccc6)c6ccc(C)cc6)n5)cc4)cc3)cs2)cc1,WM 266-4,"cell growth or viability, MTT",,"1.6 µg, 48 h",viability,64.3%
COc1cc2c3c(n(CCCN4CCOCC4)c(=O)c2cc1OC)-c1cc2c(cc1C3=O)OCO2,,,"female beagle dog, plasma","intravenous, 10 mg/m², infusion",half-life,8 h
Cc1ccc(C(CS(=O)(=O)c2ccccc2)=NNc2nc(C)c(N=Nc3cccc(C)c3)s2)cc1,WM 266-4,"cell growth or viability, MTT",,"1.6 µg, 48 h",viability,52.6%
COCCc1ccc(OCC(O)CNC(C)C)cc1 (stereo not drawn),CYP2D6,,"human, plasma","oral, 100 mg, single dose, healthy volunteers",AUC(0-t),758 ng·h/mL
COC(=O)C1CCN(C(=O)c2ccc(N(CCCO)Cc3cnc4nc(N)nc(N)c4n3)cc2)CC1,CYP2D6,"enzyme activity, inhibitor, luciferase",,10 µM,inhibition,-27.1%
Oc1c(-n2ccnn2)cnn1-c1cc(N2CCOCC2)ncn1,,,"female dog, plasma","oral, 1.5 mg/kg",half-life,2.2 h
NC(=S)NN=C(CS(=O)(=O)c1ccccc1)c1ccc(F)cc1,WM 266-4,"cell growth or viability, MTT",,"1.6 µg, 48 h",viability,48.6%
CC[C@@H]1CN(C(=O)NCC(F)(F)F)C[C@@H]1c1cnc2cnc3[nH]ccc3n12,,,"beagle dog, plasma","oral, 1 mg/kg, single dose",AUC(0-inf),582 ng·h/mL
C[C@@H]1CCC[C@H](n2cnc(-c3cc(Cl)ccc3-n3cc(Cl)nn3)cc2=O)c2cc(ccn2)-c2c(cnn2C(F)F)NC1=O,,,"male rabbit, plasma","intravenous, 0.8 mg/kg",Vd,1.4 L/kg
Nc1nc(N)c2nc(C(=O)NCc3ccccc3)cnc2n1,CYP2D6,"enzyme activity, inhibitor, luciferase",,10 µM,inhibition,105%
O=C(NCCN1CCCC1)c1cc(-c2ccc(CN3CCOCC3)cc2)nc2ccc(F)cc12,,,"male beagle dog, blood","oral, 3 mg/kg",half-life,20 h
Cc1nc(-c2cnc(NC(C)C)n(C)c2=O)ccc1Oc1ccnc(-c2cnn(C)c2)c1,,,"male beagle dog, plasma","oral, 10 mg/kg",AUC(0-t),19500 ng·h/mL
